Calls of active or inactive are those of the source. The rule behind the calls is not given here.
How the values were obtained:
Carboxypeptidase A1 [1] = target: T1, Carboxypeptidase A1 (Homo sapiens, UniProt P15085); test: Inhibition of human CPA1 using AAFP as substrate preincubated for 45 mins to 2 hrs measured at 30 sec intervals for 15 mins by UV/vis-spectrophotometry
T1 sequence (P15085 whole entry): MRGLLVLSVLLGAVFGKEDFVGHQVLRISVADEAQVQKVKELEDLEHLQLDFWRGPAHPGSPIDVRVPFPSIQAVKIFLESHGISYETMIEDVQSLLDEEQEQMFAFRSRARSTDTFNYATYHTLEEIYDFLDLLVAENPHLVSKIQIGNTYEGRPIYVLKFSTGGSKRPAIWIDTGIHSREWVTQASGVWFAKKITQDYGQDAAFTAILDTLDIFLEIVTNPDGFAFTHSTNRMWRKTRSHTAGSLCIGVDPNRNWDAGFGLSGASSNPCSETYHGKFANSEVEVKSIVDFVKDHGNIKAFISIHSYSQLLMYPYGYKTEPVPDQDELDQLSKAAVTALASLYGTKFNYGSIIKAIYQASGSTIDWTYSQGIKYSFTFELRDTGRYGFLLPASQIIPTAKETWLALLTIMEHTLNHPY
Procedure, shortened: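 hCPA1 was used at 1.0x10-8 M with AAFP substrate at 1.0x10-4 M, read at 355 nm. Enzyme and inhibitor were preincubated 45 min at 37 °C before substrate was added. Initial velocities were read every 30 sec for 15 min, in triplicate. Apparent Ki came from a fit to the tight-binding equation.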

Carboxypeptidase A2 = target: T2, Carboxypeptidase A2 (Homo sapiens, UniProt P48052); test: Inhibition of human CPA2 using AAFP as substrate preincubated for 45 mins to 2 hrs measured at 30 sec intervals for 15 mins by UV/vis-spectrophotometry
T2 sequence (P48052 whole entry): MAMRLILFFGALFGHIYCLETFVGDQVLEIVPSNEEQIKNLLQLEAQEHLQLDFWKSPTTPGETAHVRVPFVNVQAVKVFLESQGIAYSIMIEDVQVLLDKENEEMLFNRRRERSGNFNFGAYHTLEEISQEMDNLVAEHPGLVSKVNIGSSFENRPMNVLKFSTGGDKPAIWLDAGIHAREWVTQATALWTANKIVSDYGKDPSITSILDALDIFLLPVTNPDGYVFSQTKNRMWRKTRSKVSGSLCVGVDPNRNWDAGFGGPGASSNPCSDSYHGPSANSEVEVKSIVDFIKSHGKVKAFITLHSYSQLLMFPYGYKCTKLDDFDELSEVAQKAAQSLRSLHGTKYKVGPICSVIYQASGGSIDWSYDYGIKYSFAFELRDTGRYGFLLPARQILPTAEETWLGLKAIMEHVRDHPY
Procedure, shortened: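 hCPA2 was used at 3.0x10-8 M with AAFP substrate at 1.0x10-4 M, read at 355 nm, in 20 mM Tris-HCl pH 7.5, 500 mM NaCl, 1% DMSO, 0.05% Brij-35. After a 45 min preincubation at 37 °C, initial rates were followed at 30 sec intervals for 15 min, in triplicate. Kiapp was fitted by the tight-binding equation.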

[2] = target: T3, Carboxypeptidase A1 (Homo sapiens) (UniProt P15085); test: Inhibition of human CPA1 using AAFP as substrate assessed as dissociation rate constant measured at pre-steady state by spectrophotometry
T3 sequence (whole entry): T1 sequence (P15085 whole entry)

Carboxypeptidase A1 [3] = target: T1, Carboxypeptidase A1; test: Inhibition of human CPA1 using AAFP as substrate assessed as apparent first-order rate constant measured at pre-steady state by measuring Koff/Kon ratio by spectrophotometry; details: read-out: Ki(app)
[4] = target: T3, Carboxypeptidase A1 (Homo sapiens); test: Inhibition of human CPA1 using AAFP as substrate assessed as association rate constant measured at pre-steady state by spectrophotometry
Carboxypeptidase A1 [5] = target: T1, Carboxypeptidase A1; test: Inhibition of human CPA1 using AAFP as substrate measured at pre-steady state by spectrophotometry
[6] = target: Mast cell carboxypeptidase A (Rattus norvegicus, UniProt P21961); test: Inhibition of rat CPA3 using AAFP as substrate preincubated for 45 mins measured at 30 sec intervals for 15 mins by UV/vis-spectrophotometry
Procedure, shortened: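 Enzyme, inhibitor and buffer preincubated 45 min at 37 °C, then substrate added. Read at 355 nm every 30 sec for 15 min as initial velocities, in triplicate.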

[7] = target: Matrix metalloproteinase-9 (Homo sapiens, UniProt P14780); test: Inhibition of human MMP9 using fluorogenic Mca-Pro-Leu-Gly-Leu-Dpa-Ala-Arg-NH2 peptide as substrate preincubated for 45 mins measured at 30 sec intervals for 15 mins by UV/vis-spectrophotometry
Procedure, shortened: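 MMPs at nanomolar level with fluorogenic Mca-Pro-Leu-Gly-Leu-Dpa-Ala-Arg-NH2 substrate in 50 mM Tris-HCl pH 6.8, 10 mM CaCl2. Enzyme, inhibitor and buffer preincubated 45 min at 37 °C, then substrate added; initial velocities from 30-sec reads over 15 min, in triplicate.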

[8] = Drug uptake in CPA3 expressing human HeLa cells at 1 to 5 uM treated for 6 hrs followed by cell wash and measured by DAPI-staining based fluorescence confocal microscopy; type: ADME
Procedure, shortened: (§1)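 HeLa cells with cytoplasmic hCPA3 expression were treated 6 h with the fluorescent probe at 1 or 5 µM, washed, then imaged by fluorescence confocal microscopy for internalization and co-localization with CPA3.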

[9] = target: Neutrophil elastase (Homo sapiens) (UniProt P08246); test: Inhibition of human neutrophil Elastase at 1 nM to 1 mM using succinyl-alanylalanyl-prolyl-valine-4-nitroanilide as substrate preincubated for 45 mins measured at 30 sec intervals for 15 mins by UV/vis-spectrophotometry
Procedure, shortened: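 hNElastase 2.0x10-7 M, Suc-AAPVPNA 1.0x10-3 M, in 100 mM Tris-HCl pH 8.0, monitored at 414 nm. Preincubated with inhibitor 45 min at 37 °C before substrate; initial velocities from 30-sec reads over 15 min, triplicate.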

[10] = target: Prothrombin (Homo sapiens) (UniProt P00734); test: Inhibition of human thrombin at 1 nM to 1 mM using benzoylphenyl-valyl-arginine 4-nitroanilide as substrate preincubated for 45 mins measured at 30 sec intervals for 15 mins by UV/vis-spectrophotometry
Procedure, shortened: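 hThrombin 2.0x10-8 M with 1.0x10-3 M BzFVRPNA in 100 mM Tris-HCl pH 8.0, followed at 414 nm. Enzyme and inhibitor preincubated 45 min at 37 °C; substrate then added; initial velocities every 30 sec for 15 min, in triplicate.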

[11] = target: Mast cell carboxypeptidase A (Homo sapiens) (UniProt P15088); test: Binding affinity to CPA3 expressing human HeLa cells assessed as compound co-localization with CPA3 at 1 to 5 uM treated for 6 hrs followed by cell wash and measured by DAPI-staining based fluorescence confocal microscopy; procedure, shortened: as §1
HeLa = test: Cytotoxicity against human HeLa cells assessed as reduction in cell viability at 1 to 5 uM after 24 hrs by XTT assay; type: cell-based
Procedure, shortened: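 Cells were exposed to compound at 1 and 5 µM for 24h in culture, and viability was then read by the XTT assay.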

[12] = target: T3, Carboxypeptidase A1 (Homo sapiens); test: Inhibition of human CPA1 peptide degradation activity at 5 to 500 nM using neurotensin peptide as substrate preincubated for 2 hrs followed by substrate addition and measured up to 7 hrs by MALDI-TOF/TOF spectrometry
Procedure, shortened: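 Human CPA1 (20nM) digested the model peptide neurotensin over a 0-7h time course, with no inhibitor or with inhibitor at 5 and 500nM. Samples were taken at intervals and analyzed by MALDI-TOF MS.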

Chain of Mast cell carboxypeptidase A (Homo sapiens) (P15088 whole entry): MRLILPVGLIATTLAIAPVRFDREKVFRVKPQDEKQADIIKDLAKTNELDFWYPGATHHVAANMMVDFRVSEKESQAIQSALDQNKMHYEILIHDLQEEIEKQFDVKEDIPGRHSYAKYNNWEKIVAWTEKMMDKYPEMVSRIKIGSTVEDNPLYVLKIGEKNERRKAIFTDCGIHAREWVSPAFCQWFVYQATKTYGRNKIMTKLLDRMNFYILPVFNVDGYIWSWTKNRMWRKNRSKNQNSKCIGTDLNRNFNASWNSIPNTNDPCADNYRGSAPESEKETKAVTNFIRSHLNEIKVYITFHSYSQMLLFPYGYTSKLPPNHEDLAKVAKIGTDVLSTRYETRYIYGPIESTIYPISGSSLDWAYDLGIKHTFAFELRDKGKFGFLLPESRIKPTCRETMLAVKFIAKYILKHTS
Chain of Mast cell carboxypeptidase A (P21961 whole entry): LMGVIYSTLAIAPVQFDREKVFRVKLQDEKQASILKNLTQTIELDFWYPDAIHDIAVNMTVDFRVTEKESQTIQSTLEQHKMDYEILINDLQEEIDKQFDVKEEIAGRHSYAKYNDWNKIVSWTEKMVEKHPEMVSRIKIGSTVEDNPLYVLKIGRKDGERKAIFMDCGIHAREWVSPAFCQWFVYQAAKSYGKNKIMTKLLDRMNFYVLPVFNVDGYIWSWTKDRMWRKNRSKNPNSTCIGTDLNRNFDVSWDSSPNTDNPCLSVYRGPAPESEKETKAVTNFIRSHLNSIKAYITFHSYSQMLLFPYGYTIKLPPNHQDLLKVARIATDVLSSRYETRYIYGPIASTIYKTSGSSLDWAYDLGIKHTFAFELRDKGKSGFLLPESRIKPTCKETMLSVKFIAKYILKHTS
Chain of Matrix metalloproteinase-9 (P14780 whole entry): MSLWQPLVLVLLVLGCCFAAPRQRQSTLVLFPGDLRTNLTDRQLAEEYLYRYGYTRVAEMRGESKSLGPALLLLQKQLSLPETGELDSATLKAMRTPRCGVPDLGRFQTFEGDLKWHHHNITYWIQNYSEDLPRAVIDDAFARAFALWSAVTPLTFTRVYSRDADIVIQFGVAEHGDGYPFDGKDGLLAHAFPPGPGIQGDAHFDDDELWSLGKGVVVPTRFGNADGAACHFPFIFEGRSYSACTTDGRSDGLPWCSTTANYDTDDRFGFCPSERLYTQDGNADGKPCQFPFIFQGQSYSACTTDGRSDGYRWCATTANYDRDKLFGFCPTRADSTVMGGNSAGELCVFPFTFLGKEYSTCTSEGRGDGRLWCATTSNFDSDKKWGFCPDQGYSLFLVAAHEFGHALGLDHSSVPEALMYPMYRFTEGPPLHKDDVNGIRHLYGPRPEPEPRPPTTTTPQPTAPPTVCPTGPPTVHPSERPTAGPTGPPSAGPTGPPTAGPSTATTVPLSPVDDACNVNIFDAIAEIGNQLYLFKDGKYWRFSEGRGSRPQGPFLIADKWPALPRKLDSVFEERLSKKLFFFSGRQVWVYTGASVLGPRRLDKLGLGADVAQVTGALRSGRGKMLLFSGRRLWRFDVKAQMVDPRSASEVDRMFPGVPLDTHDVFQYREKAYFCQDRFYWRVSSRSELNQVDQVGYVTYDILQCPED
Chain of Neutrophil elastase (Homo sapiens) (P08246 whole entry): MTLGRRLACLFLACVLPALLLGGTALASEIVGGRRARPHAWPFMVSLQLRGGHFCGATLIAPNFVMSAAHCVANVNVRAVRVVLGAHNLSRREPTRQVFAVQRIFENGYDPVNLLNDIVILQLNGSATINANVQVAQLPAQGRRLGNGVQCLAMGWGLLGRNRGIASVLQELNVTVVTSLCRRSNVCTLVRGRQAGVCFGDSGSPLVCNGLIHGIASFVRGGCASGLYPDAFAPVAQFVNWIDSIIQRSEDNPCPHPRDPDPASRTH

SMILES	Ki (Carboxypeptidase A1 [1])	Ki (Carboxypeptidase A2)	K [2]	Ki (Carboxypeptidase A1 [3])	K [4]	Ki (Carboxypeptidase A1 [5])	also measured
CC(=O)N[C@@H](CO)C(=O)N[C@@H](C)P(=O)(O)C[C@@H](CCc1ccccc1)C(=O)O	5.9 nM	13.8 nM					
CC(=O)N[C@@H](CCCCN)C(=O)N[C@@H](C)P(=O)(O)C[C@@H](CCc1ccccc1)C(=O)O	1.2 nM	2.4 nM					
CC(=O)NCCOCCOCC(=O)N[C@@H](Cc1ccc(O)cc1)C(=O)N[C@@H](C)P(=O)(O)C[C@@H](CCc1ccccc1)C(=O)O	0.129 nM	5.7 nM	7 ×10⁻⁵ /s	0.53 nM	1.33 ×10⁵ /M/s	0.16 nM	
CC(=O)N[C@@H](CC(C)C)C(=O)N[C@@H](Cc1ccccc1)P(=O)(O)C[C@@H](CCc1ccccc1)C(=O)O	0.08 nM	0.2 nM					
C[C@H](NC(=O)[C@H](Cc1ccc(O)cc1)NC(=O)COCCOCCNC(=O)CCOCCOCCOCCNC(=O)CCc1ccc(C(=C\C=C2\N(CCCCS(=O)(=O)O)c3ccc4c(S(=O)(=O)[O-])cc(S(=O)(=O)O)cc4c3C2(C)C)/C=C/C2=[N+](CCCCS(=O)(=O)O)c3ccc4c(S(=O)(=O)O)cc(S(=O)(=O)O)cc4c3C2(C)C)cc1)P(=O)(O)C[C@@H](CCc1ccccc1)C(=O)O	0.089 nM	5.3 nM	4.8 ×10⁻⁵ /s	0.24 nM	2.03 ×10⁵ /M/s	0.07 nM	Ki [6]: 0.017 nM; Ki [7]: 2590 nM; Drug uptake [8]: Not Active; inhibition [9]: inactive; inhibition [10]: inactive; Activity [11]: Active
CC(=O)N[C@@H](Cc1ccc(O)cc1)C(=O)N[C@@H](C)P(=O)(O)C[C@@H](CCc1ccccc1)C(=O)O	0.107 nM	1.7 nM	7.6 ×10⁻⁵ /s	0.53 nM	1.44 ×10⁵ /M/s	0.16 nM	Activity (HeLa): Non-Toxic; inhibition [12]: Active
C[C@H](NC(=O)[C@H](Cc1ccc(O)cc1)NC(=O)COCCOCCN)P(=O)(O)C[C@@H](CCc1ccccc1)C(=O)O	0.3 nM	7.8 nM					
CC(=O)N[C@@H](CCC(=O)O)C(=O)N[C@@H](C)P(=O)(O)C[C@@H](CCc1ccccc1)C(=O)O	3.1 nM	4.6 nM					
CC(=O)N[C@@H](CC(C)C)C(=O)N[C@@H](C)P(=O)(O)C[C@@H](CCc1ccccc1)C(=O)O	0.087 nM	0.7 nM	6 ×10⁻⁵ /s	0.47 nM	1.27 ×10⁵ /M/s	0.14 nM	
CC(=O)N1CCC[C@H]1C(=O)N[C@@H](C)P(=O)(O)C[C@@H](CCc1ccccc1)C(=O)O	1.7 nM	3.2 nM					

Source: ChEMBL document CHEMBL4411328, “Synthesis and Structural/Functional Characterization of Selective M14 Metallocarboxypeptidase Inhibitors Based on Phosphinic Pseudopeptide Scaffold: Implications on the Design of Specific Optical Probes” (J Med Chem, 2019)
